# Measurements of several laboratories.
# DPP9: Dipeptidyl peptidase 9 (DPP9, Homo sapiens, UniProt Q86TI2)
# Oprd1: Delta-type opioid receptor (Oprd1, Rattus norvegicus, UniProt P33533)
# MAP4K1: Mitogen-activated protein kinase kinase kinase kinase 1 (MAP4K1, Homo sapiens, UniProt Q92918)
SMILES,target,assay,setting,endpoint,result
CC[C@H](NC(=O)OCc1ccccc1)C(=O)N[C@H](C(=O)N[C@@H](CC(C)C)C(=O)N(C)N(C#N)CCC(N)=O)C(C)(C)C,"Cathepsin B (CTSB, Homo sapiens, UniProt P07858)","enzyme activity, inhibitor",,kon,8400 M⁻¹ s⁻¹
N=C(N)c1ccc2cc(OC(=O)c3ccc(N=C(N)N)cc3)ccc2c1,DPP9,"enzyme activity, inhibitor",10 µM,inhibition,13%
C#Cc1n[nH]c2c(-c3cn(C(C)c4ccccn4)c(=O)[nH]c3=O)cc(F)cc12 (stereo not shown),"Cyclin-dependent kinase 8, with cyclin C (CDK8, Homo sapiens, UniProt P49336)","enzyme activity, inhibitor",1 µM,inhibition,6.2%
CN1CCN(c2ccc(Nc3nccc(-c4cccc([N+](=O)[O-])c4)n3)cc2C(F)(F)F)CC1,"Cyclin-dependent kinase 2 homolog (CRK2, Plasmodium falciparum, UniProt P61075)",cell-free assay,10 µM,remaining signal,93%
CCCC[C@H]1CNCCN1C[C@@H]1CCCN1C[C@@H](Cc1ccc2ccccc2c1)N1CCN(CCC23CC4CC(CC(C4)C2)C3)[C@H]([C@@H](C)O)C1,Oprd1,"ligand displacement, radioligand","0.5 µM, 2 h, pH 7.5, cell membranes",remaining binding,87.3%
Nc1ncc(-c2nc(N3CCOCC3)nc(N3CCOCC3)n2)c(C(F)F)n1,"Cyclin-dependent kinase 8 (CDK8, Homo sapiens, UniProt P49336)","binding, competition with immobilised ligand",10 µM,remaining binding,100%
N#Cc1ccc(NCCNCC(=O)N2N=CCC2C#N)nc1 (stereo not shown),DPP9,"enzyme activity, inhibitor",10 µM,inhibition,87%
COc1cc(Cl)c(C(=O)N[C@@H](CN[C@H]2CC[C@@H](N)CC2)Cc2ccc(C#N)cc2)cc1-c1ccc(CN[C@H](C)c2ccc(C)cc2)o1,"MAP kinase-activated protein kinase 3 (MAPKAPK3, Homo sapiens, UniProt Q16644)","enzyme activity, inhibitor",1 µM,remaining activity,107%
OC[C@H]1CNCCN1C[C@@H]1CCCN1C[C@H](CC1CCCCC1)N1CCN(CCc2ccc(Cl)c(Cl)c2)[C@H](Cc2ccc(O)cc2)C1,Oprd1,"ligand displacement, radioligand","0.5 µM, 2 h, pH 7.5, cell membranes",remaining binding,88%
COc1ncccc1-c1cnn2ccc(N3CCN(C(=O)OC(C)C)CC3)nc12,MAP4K1,"binding, competition with immobilised ligand",1 µM,remaining binding,80%
CC[C@@H](C)[C@@H]1CN([C@@H](CC2CCCCC2)CN2CCC[C@H]2CN2CCNC[C@@H]2CO)CCN1CCc1ccc(Cl)c(Cl)c1,Oprd1,"ligand displacement, radioligand","0.5 µM, 2 h, pH 7.5, cell membranes",remaining binding,94%
CCN(CC)CCCC[C@H](NC(=O)[C@H](CC(C)C)NC(=O)[C@H](C)NC(=O)[C@H](Cc1ccccc1)NC(=O)c1ccc(C(C)(C)C)cc1)C(=O)N[C@@H](CO)C(=O)OC,"Bromodomain-containing protein 7 (BRD7, Homo sapiens, UniProt Q9NPI1)","thermal stability, DSF",25 µM,ΔTm,0.08 °C
C[C@@H](O)[C@@H]1CN([C@H](Cc2ccc3ccccc3c2)CN2CCC[C@H]2CN2CCNC[C@@H]2Cc2ccc3ccccc3c2)CCN1CCc1ccc(Cl)c(Cl)c1,Oprd1,"ligand displacement, radioligand","0.5 µM, 2 h, pH 7.5, cell membranes",remaining binding,105%
Cc1nn(C)cc1-c1nc2c(N3CCN(Cc4ccc(Cl)cc4)CC3)c(Cl)cnc2[nH]1,MAP4K1,"binding, competition with immobilised ligand",1 µM,remaining binding,74%
C#Cc1n[nH]c2c(-c3cn([C@@H](C)c4ccccc4)c(=O)[nH]c3=O)cc(F)cc12,MAP4K1,"enzyme activity, inhibitor",0.1 µM,inhibition,2.7%
CC[C@@H](C)[C@@H]1CN([C@@H](CC2CCCCC2)CN2CCC[C@H]2CN2CCNC[C@@H]2CO)CCN1CCC12CC3CC(CC(C3)C1)C2,Oprd1,"ligand displacement, radioligand","0.5 µM, 2 h, pH 7.5, cell membranes",remaining binding,90%
